Assay outcomes: PubChem BioAssay, several laboratories
Sampled rows, rich in hits. Any-hit rate of the full collection: about 2.2%.
FID counter: displaces DNA intercalator in HCV helicase counter-screen; inhibition, % at 7.9 µM; DNA fluorescent intercalator displacement, fluorescence; AID 1845; hit rate 0.17% among 290,000; in the data active means inhibition above about 37%;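 further: 0% = vehicle and 100% = reference compound; higher means more ethidium bromide displaced from hairpin DNA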
core dimer inh: HCV core protein dimerization inhibition | hit rate 0.33% among 300,000 | TR-FRET GST/Flag-core106 dimerization, 1536-well | AID 1899 | inhibition, % at 5 µM;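 active means inhibition above the mean of all tested compounds plus 3 SD, set per screening campaign, cut at about 45% in these data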
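Assay system: GST-tagged and Flag-tagged HCV core protein residues 1-106 / Times: compound-protein-antibody incubation 4 h at 22.5 °C / Signal: time-resolved FRET, ex 340 nm, em 617 and 671 nm / Evaluation: % inhibition based on acceptor/donor emission ratio / Benchmarks: wells lacking GST-core106 and wells with excess unlabelled core106 / Repeats: singlicate, one well per compound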
GPR7 antagonist: human neuropeptides B/W receptor 1 antagonism. P48145. GPR7-expressing cells, fluorescence antagonist assay. inhibition, % at 4.4 µM. hit rate 1.1% among 290,000; in the data active means inhibition above about 16%, passing the limit was not always enough;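 further: cells stimulated with the agonist NPW; 0% = agonist with vehicle and 100% = vehicle without agonist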
Target sequence (P48145 whole entry, looked up): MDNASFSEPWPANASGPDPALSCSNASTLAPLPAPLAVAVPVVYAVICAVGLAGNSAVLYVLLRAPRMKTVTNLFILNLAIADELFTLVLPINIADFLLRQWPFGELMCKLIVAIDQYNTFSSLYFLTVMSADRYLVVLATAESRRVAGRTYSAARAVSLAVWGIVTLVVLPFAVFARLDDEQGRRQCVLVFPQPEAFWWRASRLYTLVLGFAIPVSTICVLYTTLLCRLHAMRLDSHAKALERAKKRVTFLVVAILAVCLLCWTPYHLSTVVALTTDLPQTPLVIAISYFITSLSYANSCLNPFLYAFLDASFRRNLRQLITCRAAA
DAGLB inhibitor: diacylglycerol lipase beta (human) inhibition; Q8NCG7; HEK293T DAGLB membrane lysate, EnzChek fluorogenic substrate; inhibition, % at 5.17 µM; hit rate 0.059% among 340,000; AID 504411; in the data active means inhibition above about 34%;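 further: 0% = enzyme with vehicle and 100% = wells lacking enzyme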
GRK2 aptamer HTS: inhibitors of human GRK2 displacing RNA aptamer | P25098 | bead flow cytometry, FAM-aptamer displacement from GRK2 | inhibition of aptamer binding, % at 10 µM | hit rate 0.59% among 330,000 | AID 488847;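 active means inhibition of aptamer binding above 40%, roughly 3 SD of noise, on plates passing a quality check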;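 further: median bead fluorescence of bound FAM aptamer so fluorescent compounds give negative values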
HCV NS3 hel inh: blocks Hepatitis C virus NS3 helicase unwinding. inhibition, % at 10.9 µM. NS3 helicase DNA unwinding, Cy5 molecular beacon fluorescence. AID 1800. hit rate 0.56% among 290,000;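 active means inhibition above the mean of all tested compounds plus 3 SD, set per campaign, cut at about 35% in these data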;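 further: 0% = DMSO wells and 100% = thioflavine S control wells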
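Control set: DMSO versus 110 µM thioflavine S; Material: NS3 helicase fragment of HCV; Measured by: Cy5 fluorescence at 0 and 60 min, beacon hairpin quenching; Read-out basis: percent inhibition from t60/t0 fluorescence ratio; Times: reaction time 60 min, 25 °C; Repeats: single replicate; Compound dosing: single dose, 10.9 µM nominal final, DMSO 0.8% final.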
GRK2 CP1: human GRK2 inhibition confirmation, cherry pick 1. hit rate 4% among 2,000. bead-bound GRK2, FAM-aptamer displacement, flow cytometry. aptamer displacement, % at 10 µM. AID 504451. shares compounds with GRK2 aptamer HTS;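 active means aptamer displacement above 40%, near three times the noise of non-fluorescent compounds, on plates passing quality checks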;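 further: negative values mostly reflect intrinsic compound fluorescence rather than true enhancement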
Aptamer quench SP: aptamer fluorescence quenching in GRK2 counter-screen; shares compounds with GRK2 aptamer HTS; Carboxyfluorescein RNA aptamer on beads, flow cytometry quenching; hits give low values; fluorescence response (% of DMSO), % at 10 µM; 2,000 tested, under 10 active; AID 504580;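 active means compounds that quench the bead-bound fluorescent RNA probe, cutting fluorescence to under half of the solvent control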;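 further: counterscreen run without GRK2 so only probe quenching by compound is measured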
GRK2 CP2: confirmation of human GRK2 inhibitors binding RNA aptamer site; bead-bound GRK2, FAM-aptamer displacement, flow cytometry; 360 tested, under 10 active; shares compounds with GRK2 aptamer HTS; inhibition of aptamer binding, % at 10 µM;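 active means inhibition of aptamer binding above 40%, about triple the noise seen with nonglowing compounds, on plates passing quality control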;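 further: negative values mostly come from compounds that fluoresce themselves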
FAM quench CP2: aptamer fluorescence quenching in GRK2 counter-screen | shares compounds with GRK2 aptamer HTS | carboxyfluorescein RNA aptamer beads, flow cytometry quenching; hits give low values | fluorescence response vs DMSO, % at 10 µM | 360 tested, under 10 active | AID 588494;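 active means response vs DMSO under 50%, meaning signal dropped by over half, treated as fluorescence quencher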;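 further: labelled aptamer on streptavidin beads without GRK2 as a quench counter-screen; 100% = bead fluorescence of DMSO wells and lower means quenching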
Starred values were filed as active, the others as inactive; / = not tested or not shown.

SMILES | FID counter | core dimer inh | GPR7 antagonist | DAGLB inhibitor | GRK2 aptamer HTS | HCV NS3 hel inh | GRK2 CP1 | Aptamer quench SP | others
CCn1c(CSc2nnc(-c3ccc4c(c3)OCO4)o2)nc2cc(S(=O)(=O)N(C)C)ccc21 | -7 | 0 | -4 | 0 | 43* | -4 | -2 | 105
CC1CCC(NC(=O)COC(=O)CNC(=O)c2ccc3ccccc3c2)CC1 (centres undefined) | / | / | / | 1 | 0 | / | / | /
O=C1c2cccc3c([N+](=O)[O-])ccc(c23)C(=O)N1O | 2 | -44 | 17 | -1 | 56* | 9 | -6 | 97
CCC(CC)C(=O)OCC(=O)Nc1ccc(S(=O)(=O)N2CCOCC2)cc1OC | -29 | 1 | 7 | -1 | 51* | -3 | -1 | 100
O=C1C=C(NCCOC23CC4CC(CC(C4)C2)C3)C2(CCCCC2)O1 | -6 | 3 | -4 | -4 | 0 | 1 | / | /
Cc1ccc(C(CC(=O)N2CCCCC2)c2ccccc2)c(O)c1C (centres undefined) | -29 | 15 | -7 | -6 | 1 | 0 | / | /
COc1ccc(CN(C)C(=O)c2ccc(NC(=O)CC3SC(N4CCCC4)=NC3=O)cc2)c(OC)c1 (centres undefined) | / | 2 | / | 2 | 54* | / | 0 | 96
O=c1cc(-c2ccccc2)oc2ccccc12 | / | -2 | / | -6 | 0 | / | / | /
O=C1NC(=O)C2(CCCc3ccc([N+](=O)[O-])cc32)N1 (centres undefined) | / | / | / | -2 | / | / | / | /
N#Cc1cc([N+](=O)[O-])ccc1N1CCCC1 | 3 | -7 | -15 | 0 | 0 | 13 | / | /
CCC(C)NC(=O)Cn1cnc2sc(C)cc2c1=O (centres undefined) | 0 | -8 | -9 | -7 | 43* | 0 | 1 | 100
Cc1ccc2[nH]c3c(=O)n(CC(=O)NCCCN4CCN(c5ccc(F)cc5)CC4)ncc3c2c1 | 3 | -2 | 11 | -1 | 45* | -14 | 24 | 98
CCCn1c(=N)c(C(=O)NCc2ccc3c(c2)OCO3)cc2c(=O)n3cccc(C)c3nc21 | 8 | 13 | -2 | 2 | 78* | -3 | -2 | 93
CC(C)(C(=O)c1ccccc1)/[N+]([O-])=C/c1ccc(Br)cc1 | -2 | -1 | -10 | -2 | 60* | 1 | -3 | 102
CCOc1ccc(Cl)cc1CSc1n[nH]c(CC)n1 | -10 | -1 | 2 | -1 | 61* | -1 | -14 | 101
COC(OC)c1ccnc(-c2ccc(OC(=O)c3ccc(F)cc3)cc2)n1 | -15 | -1 | -1 | -5 | 59* | -15 | 2 | 91
Cc1cc(C)cc(NC(=S)NN)c1 | -12 | 2 | -15 | -10 | 0 | 9 | / | /
O=C(NC1CCCCC1)C(c1ccc(F)cc1)N(Cc1ccco1)C(=O)Cn1nnc2ccccc21 (centres undefined) | 1 | 3 | 7 | -1 | 3 | -3 | / | /
CCCCc1nnc(NC(=O)CCS(=O)(=O)c2ccc(Cl)cc2)s1 | / | / | / | -5 | 3 | / | 1 | 92
Cc1cc(C)c(S(=O)(=O)c2c(C)cccc2C)c(Cl)n1 | -18 | -5 | -11 | -3 | 81* | 10 | -1 | 100
COCOCCn1cc(CN2CCS(=O)(=O)N(Cc3ccc(-c4cccc(N(C)C)c4)cc3)C(C(C)C)C2=O)nn1 (centres undefined) | / | / | / | 2 | / | / | / | /
O=C(NN1C(=O)/C(=C\c2ccc(O)c([N+](=O)[O-])c2)SC1=S)c1ccccc1Cl | 0 | -7 | -4 | 31 | 2 | 0 | / | /
CCC(Oc1ccccc1)C(=O)Nc1nnc(S(=O)(=O)Nc2ccccc2)s1 (centres undefined) | -41 | 1 | -9 | 4 | 49* | 8 | -3 | 104
Cc1ccc(S(=O)(=O)NCC(=O)OCc2csc(-c3ccccc3)n2)cc1 | -30 | 0 | -1 | -5 | 0 | -11 | / | /
Cc1ccc(-c2ccccc2)n1-c1ccc(C(=O)O)cc1 | -24 | -7 | 9 | 3 | 51* | 33 | -3 | 96 | GRK2 CP2=-7;FAM quench CP2=103
SMILES | FID counter | core dimer inh | GPR7 antagonist | DAGLB inhibitor | GRK2 aptamer HTS | HCV NS3 hel inh | GRK2 CP1 | Aptamer quench SP | others
CCN(CC)CCCNC(=O)CCC(=O)Nc1ccc2nc(N3CCCCC3)cc(C)c2c1 | 30 | -5 | -1 | 0 | 0 | 8 | / | /
CCC1Oc2ccccc2N(CC(=O)NCCCN2CCCCC2C)C1=O (centres undefined) | 5 | -11 | 6 | 5 | 61* | 2 | -9 | 111
COc1ccc(CCC(C)N(C)Cc2ccccc2)cc1 (centres undefined) | 6 | 7 | -6 | 0 | 37 | 3 | 0 | 93
C=CCn1c(SC(CCO)C(=O)NCc2ccco2)nc2sc3c(c2c1=O)CCC3 (centres undefined) | -23 | 0 | -13 | 0 | 1 | 13 | / | / | GRK2 CP2=13;FAM quench CP2=101
Cc1cc(C)n(CC(=O)c2ccc(Br)cc2)c(=O)c1C#N | -3 | -2 | -18 | 1 | 71* | -2 | -7 | 102
CCn1cc(C(=O)NCC(OC)OC)c(=O)c2cc(S(=O)(=O)N3CCOCC3)ccc21 | -16 | -5 | -17 | 3 | 45* | 11 | 0 | 98
CC1CCN(C(C(=O)Nc2ccc3c(c2)OCO3)c2ccccc2)CC1 (centres undefined) | / | 8 | / | -3 | 43* | / | -1 | 102
CN1C/C(=C\c2ccc(N3CCOCC3)cc2)C(=O)/C(=C/c2ccc(N3CCOCC3)cc2)C1 | -13 | 3 | -9 | 1 | 4 | -2 | / | /
CC(C)Oc1ccc(NC(N)=O)cc1 | 0 | -4 | -8 | 2 | 89* | -11 | -2 | 102
Cc1ccccc1C(=O)Nc1cc(S(=O)(=O)N2CCOCC2)ccc1N1CCN(C)CC1 | / | / | / | -1 | 0 | / | / | /
C/C=C/C(=O)Nc1cccc(C2=NOC3(C2)C[C@H](C(N)=O)N(C(=O)/C=C/C)C3)c1 (some centres undefined) | / | 1 | / | 3 | 0 | / | / | /
Cc1ccc(CNC(=O)C2CCCC2)cc1 | / | -1 | / | -3 | 2 | / | / | /
O=C(Nc1ccccc1)N1CCCN(Cc2ccccc2F)C1 | 6 | -2 | -2 | 2 | 99* | 16 | 1 | 92
O=C(CCNC(=O)c1ccccc1Cl)Nc1nc(-c2ccccc2Cl)cs1 | -24 | 4 | 5 | 0 | 0 | -5 | / | /
